Results on 2 compounds are retold here after ChEMBL document CHEMBL1152541, “Staurosporine tethered peptide ligands that target cAMP-dependent protein kinase (PKA): optimization and selectivity profiling” (Bioorg Med Chem, 2009).

*1 amine or outer side, *2 acyl side, *3 side chain or, on linkers, in order; H or OH if unused. Where a SMILES comes first, the peptide text is derived from it. Bridges are numbered along the chain shown (N, C = ends). [ ]: non-standard residue; d: D form. The star is where a group is joined. Staurosporine = CO[C@@H]1[C@H](N(C)*)C[C@H]2O[C@]1(C)n1c3ccccc3c3c4c(c5c6ccccc6n2c5c31)C(=O)NC4; Suc = O=C(CCC(=O)[*:2])[*:1]; Dap = NC[C@H](N)C(=O)O; βAla = NCCC(=O)O

In assay [1] the target is Mitogen-activated protein kinase 8 (Homo sapiens) (UniProt P45983). Briefly: Binding affinity to human JNK1 at 500 nM by cell-based competition binding assay relative to control in presence of DTT. The procedure, abridged: (§1)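 Competition binding screen (Ambit) across a panel of 90 kinases, scoring test ligand displacement of each kinase's binding relative to control. The screen ran under reducing conditions with 7.5 mM DTT.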

For assay [2], the target named is Glycogen synthase kinase-3 beta (Homo sapiens) (UniProt P49841). As to the kind of experiment: Binding affinity to human GSK3-beta at 500 nM by cell-based competition binding assay relative to control in presence of DTT. The procedure, abridged:
as §1

The target of assay [3] is Hepatocyte growth factor receptor (Homo sapiens) (UniProt P08581). As to the kind of experiment: Binding affinity to human MET at 500 nM by cell-based competition binding assay relative to control in presence of DTT.
Sequence of Hepatocyte growth factor receptor (Homo sapiens) (P08581 whole entry): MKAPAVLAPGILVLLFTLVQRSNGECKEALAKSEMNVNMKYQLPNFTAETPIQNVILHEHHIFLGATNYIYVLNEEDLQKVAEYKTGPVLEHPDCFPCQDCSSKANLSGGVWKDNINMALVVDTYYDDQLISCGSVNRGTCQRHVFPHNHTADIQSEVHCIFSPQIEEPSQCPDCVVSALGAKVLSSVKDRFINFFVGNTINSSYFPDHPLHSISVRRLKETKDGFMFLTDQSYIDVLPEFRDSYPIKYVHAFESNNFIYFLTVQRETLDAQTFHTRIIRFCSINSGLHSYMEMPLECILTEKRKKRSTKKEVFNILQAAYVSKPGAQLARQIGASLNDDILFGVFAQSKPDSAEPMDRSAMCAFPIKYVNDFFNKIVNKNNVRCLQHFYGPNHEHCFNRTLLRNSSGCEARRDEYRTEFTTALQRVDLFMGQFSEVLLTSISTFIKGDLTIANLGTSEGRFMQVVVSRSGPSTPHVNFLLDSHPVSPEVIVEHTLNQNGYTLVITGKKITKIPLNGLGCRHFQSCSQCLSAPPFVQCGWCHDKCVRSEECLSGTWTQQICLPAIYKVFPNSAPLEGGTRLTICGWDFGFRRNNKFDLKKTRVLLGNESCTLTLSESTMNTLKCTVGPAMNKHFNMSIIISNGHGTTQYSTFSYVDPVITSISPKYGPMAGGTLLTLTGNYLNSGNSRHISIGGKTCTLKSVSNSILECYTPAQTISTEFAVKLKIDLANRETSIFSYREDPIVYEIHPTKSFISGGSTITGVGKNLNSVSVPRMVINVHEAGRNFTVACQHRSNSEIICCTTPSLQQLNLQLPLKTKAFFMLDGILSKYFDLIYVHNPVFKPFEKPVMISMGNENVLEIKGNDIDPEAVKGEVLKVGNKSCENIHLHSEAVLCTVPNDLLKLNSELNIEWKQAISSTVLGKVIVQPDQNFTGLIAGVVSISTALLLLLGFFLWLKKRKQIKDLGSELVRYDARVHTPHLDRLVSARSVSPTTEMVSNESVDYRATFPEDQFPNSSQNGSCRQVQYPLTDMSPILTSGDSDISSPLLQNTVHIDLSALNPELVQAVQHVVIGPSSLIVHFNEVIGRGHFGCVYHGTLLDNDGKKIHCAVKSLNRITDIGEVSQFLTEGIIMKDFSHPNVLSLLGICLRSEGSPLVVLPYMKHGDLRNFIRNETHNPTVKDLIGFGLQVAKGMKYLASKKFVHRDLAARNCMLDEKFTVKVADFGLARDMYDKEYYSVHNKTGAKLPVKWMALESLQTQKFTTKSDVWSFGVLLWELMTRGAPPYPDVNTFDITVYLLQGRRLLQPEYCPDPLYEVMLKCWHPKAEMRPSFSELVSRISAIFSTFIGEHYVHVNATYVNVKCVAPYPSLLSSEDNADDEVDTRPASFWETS
Assay [4] has as its target Glycogen synthase kinase-3 beta (Homo sapiens) (UniProt P49841). As to the kind of experiment: Ratio of compound to staurosporine binding affinity to human GSK3-beta in presence of DTT.
Assay [5] has as its target High affinity nerve growth factor receptor (Homo sapiens) (UniProt P04629). As to the kind of experiment: Binding affinity to human TRKA at 500 nM by cell-based competition binding assay relative to control in presence of DTT.
The target of assay [6] is Mitogen-activated protein kinase kinase kinase 4 (Homo sapiens) (UniProt Q9Y6R4). As to the kind of experiment: Binding affinity to human MAP3K4 at 500 nM by cell-based competition binding assay relative to control in presence of DTT. The method in brief: as §1
The target of assay [7] is Serine/threonine-protein kinase B-raf (Homo sapiens) (UniProt P15056). Briefly: Binding affinity to human BRAF at 500 nM by cell-based competition binding assay relative to control in presence of DTT. The method in brief:
(§2)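 Kinase binding profiling ran on a commercial (Ambit) competitive binding screen against a panel of 90 kinases. The screen used reducing conditions with 7.5 mM DTT. To withstand the DTT, the bivalent ligand was tested as its amide isostere, with the disulfide replaced. A staurosporine derivative carrying a 3 β-alanine linker was run as the reference compound.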

For assay [8], the target named is Serine/threonine-protein kinase PLK1 (Homo sapiens) (UniProt P53350). Briefly: Binding affinity to human PLK1 at 500 nM by cell-based competition binding assay relative to control in presence of DTT.
Assay [9] addresses T1, Serine/threonine-protein kinase PLK4 (Homo sapiens) (UniProt O00444).
T1 sequence (whole entry): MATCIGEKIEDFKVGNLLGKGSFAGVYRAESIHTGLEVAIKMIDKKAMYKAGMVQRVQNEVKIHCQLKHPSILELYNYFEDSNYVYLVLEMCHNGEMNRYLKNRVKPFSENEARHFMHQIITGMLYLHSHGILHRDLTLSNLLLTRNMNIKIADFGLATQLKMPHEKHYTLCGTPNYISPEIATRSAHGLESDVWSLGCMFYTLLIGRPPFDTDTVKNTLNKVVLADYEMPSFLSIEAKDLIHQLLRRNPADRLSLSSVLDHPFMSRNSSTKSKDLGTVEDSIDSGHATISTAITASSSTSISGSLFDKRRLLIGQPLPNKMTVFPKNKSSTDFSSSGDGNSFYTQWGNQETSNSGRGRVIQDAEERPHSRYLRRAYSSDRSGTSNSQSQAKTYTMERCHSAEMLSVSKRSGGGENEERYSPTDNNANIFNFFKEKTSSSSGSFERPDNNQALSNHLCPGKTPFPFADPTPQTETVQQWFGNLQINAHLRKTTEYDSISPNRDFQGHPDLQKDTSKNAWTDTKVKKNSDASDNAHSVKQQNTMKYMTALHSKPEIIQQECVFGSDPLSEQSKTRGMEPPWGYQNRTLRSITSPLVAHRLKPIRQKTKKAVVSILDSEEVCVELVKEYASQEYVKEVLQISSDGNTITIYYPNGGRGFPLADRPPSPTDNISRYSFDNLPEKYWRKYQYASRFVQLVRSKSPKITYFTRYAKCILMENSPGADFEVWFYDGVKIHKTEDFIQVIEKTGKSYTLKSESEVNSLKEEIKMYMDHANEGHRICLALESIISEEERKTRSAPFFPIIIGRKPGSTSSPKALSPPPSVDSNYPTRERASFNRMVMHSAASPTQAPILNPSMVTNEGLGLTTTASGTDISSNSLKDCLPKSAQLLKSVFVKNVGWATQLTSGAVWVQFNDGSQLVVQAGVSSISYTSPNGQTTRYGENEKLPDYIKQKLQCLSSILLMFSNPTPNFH
As to the kind of experiment: Binding affinity to human PLK4 at 500 nM by cell-based competition binding assay relative to control in presence of DTT.

For assay [10], the target named is Receptor tyrosine-protein kinase erbB-2 (Homo sapiens) (UniProt P04626). Briefly: Binding affinity to human ERBB2 at 500 nM by cell-based competition binding assay relative to control in presence of DTT. The method in brief: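 Commercial (Ambit) competitive kinase-binding panel of 90 kinases measured the binding profile. Run under reducing conditions of 7.5 mM DTT. Binding is expressed relative to control.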

Assay [11] has as its target Focal adhesion kinase 1 (Homo sapiens) (UniProt Q05397). Briefly: Binding affinity to human PTK2 at 50 nM by cell-based competition binding assay relative to control in presence of DTT.
In assay [12] the test system is Tyrosine-protein kinase ABL1 (Homo sapiens), P00519 [E255K]. Briefly: Binding affinity to human ABL1 E255K mutant at 50 nM by cell-based competition binding assay relative to control in presence of DTT. The procedure, abridged:
as §2

Sequence of Glycogen synthase kinase-3 beta (Homo sapiens) (P49841 whole entry, looked up): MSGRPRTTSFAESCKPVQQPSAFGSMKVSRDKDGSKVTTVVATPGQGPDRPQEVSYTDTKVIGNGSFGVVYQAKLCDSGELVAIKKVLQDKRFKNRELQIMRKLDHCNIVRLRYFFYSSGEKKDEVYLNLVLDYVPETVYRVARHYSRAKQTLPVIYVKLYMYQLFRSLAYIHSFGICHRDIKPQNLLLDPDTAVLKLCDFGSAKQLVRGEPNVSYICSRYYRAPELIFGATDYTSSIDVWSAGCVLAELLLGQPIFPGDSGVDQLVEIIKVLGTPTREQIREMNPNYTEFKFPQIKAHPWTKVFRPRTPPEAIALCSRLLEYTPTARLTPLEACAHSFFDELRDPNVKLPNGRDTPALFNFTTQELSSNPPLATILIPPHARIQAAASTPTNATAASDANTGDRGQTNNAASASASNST
Sequence of Tyrosine-protein kinase ABL1 (Homo sapiens), P00519 [E255K] (P00519 whole entry E255K): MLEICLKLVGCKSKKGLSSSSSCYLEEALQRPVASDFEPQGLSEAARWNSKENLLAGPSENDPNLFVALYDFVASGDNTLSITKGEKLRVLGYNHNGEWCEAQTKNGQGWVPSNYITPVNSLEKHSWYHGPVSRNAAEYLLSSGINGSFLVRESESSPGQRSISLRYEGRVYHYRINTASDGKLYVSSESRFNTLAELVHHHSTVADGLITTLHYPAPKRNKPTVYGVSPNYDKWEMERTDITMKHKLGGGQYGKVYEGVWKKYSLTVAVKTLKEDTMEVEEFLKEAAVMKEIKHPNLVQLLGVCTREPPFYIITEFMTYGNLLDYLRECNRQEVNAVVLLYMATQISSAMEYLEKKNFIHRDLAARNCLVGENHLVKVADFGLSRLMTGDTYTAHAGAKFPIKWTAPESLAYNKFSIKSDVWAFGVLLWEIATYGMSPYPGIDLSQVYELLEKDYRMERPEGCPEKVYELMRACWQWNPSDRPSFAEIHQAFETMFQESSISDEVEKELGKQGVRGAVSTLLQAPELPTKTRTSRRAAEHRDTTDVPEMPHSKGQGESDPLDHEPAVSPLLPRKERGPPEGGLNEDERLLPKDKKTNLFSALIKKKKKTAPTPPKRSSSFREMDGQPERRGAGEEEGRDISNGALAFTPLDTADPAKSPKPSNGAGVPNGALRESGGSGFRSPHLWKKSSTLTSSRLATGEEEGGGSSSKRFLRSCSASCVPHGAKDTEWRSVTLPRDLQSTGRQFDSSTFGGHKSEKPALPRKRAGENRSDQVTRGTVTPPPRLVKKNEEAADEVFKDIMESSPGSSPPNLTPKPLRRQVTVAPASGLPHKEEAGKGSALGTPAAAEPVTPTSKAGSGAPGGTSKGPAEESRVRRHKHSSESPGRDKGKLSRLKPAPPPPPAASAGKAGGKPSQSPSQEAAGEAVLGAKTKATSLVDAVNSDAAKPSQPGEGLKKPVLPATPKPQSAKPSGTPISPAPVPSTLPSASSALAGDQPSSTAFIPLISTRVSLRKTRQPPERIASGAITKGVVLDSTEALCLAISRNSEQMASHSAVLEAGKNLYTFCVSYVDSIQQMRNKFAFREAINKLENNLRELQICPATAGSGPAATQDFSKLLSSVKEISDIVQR
Sequence of Focal adhesion kinase 1 (Homo sapiens) (Q05397 2-1052 limits assumed): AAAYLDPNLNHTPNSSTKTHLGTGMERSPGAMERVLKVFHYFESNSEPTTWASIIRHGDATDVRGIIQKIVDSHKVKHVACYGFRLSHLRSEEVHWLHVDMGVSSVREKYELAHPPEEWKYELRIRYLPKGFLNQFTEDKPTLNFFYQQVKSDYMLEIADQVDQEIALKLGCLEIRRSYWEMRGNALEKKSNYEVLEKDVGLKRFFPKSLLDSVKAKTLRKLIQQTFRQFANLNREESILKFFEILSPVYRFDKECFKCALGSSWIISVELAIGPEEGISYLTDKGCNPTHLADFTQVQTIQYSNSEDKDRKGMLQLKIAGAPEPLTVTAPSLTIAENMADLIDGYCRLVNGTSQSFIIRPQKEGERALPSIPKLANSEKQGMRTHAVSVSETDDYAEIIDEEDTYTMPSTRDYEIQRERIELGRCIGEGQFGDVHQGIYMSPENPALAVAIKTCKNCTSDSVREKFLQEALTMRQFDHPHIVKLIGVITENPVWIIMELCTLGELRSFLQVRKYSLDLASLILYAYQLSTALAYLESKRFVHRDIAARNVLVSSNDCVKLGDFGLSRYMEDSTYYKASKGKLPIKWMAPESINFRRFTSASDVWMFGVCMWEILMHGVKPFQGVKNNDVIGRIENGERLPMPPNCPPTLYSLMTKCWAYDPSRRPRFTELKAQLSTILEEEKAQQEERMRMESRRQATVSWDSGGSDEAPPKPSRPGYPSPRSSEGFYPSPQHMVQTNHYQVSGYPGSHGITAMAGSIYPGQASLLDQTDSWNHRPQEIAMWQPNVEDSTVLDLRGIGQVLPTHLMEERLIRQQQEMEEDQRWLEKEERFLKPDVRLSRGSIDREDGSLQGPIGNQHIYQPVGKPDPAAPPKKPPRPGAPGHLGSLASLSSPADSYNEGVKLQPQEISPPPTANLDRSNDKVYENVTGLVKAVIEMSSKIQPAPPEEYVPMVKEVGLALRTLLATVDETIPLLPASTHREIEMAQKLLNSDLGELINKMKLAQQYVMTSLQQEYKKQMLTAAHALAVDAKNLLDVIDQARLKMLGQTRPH
Sequence of High affinity nerve growth factor receptor (Homo sapiens) (P04629 33-796 limits assumed): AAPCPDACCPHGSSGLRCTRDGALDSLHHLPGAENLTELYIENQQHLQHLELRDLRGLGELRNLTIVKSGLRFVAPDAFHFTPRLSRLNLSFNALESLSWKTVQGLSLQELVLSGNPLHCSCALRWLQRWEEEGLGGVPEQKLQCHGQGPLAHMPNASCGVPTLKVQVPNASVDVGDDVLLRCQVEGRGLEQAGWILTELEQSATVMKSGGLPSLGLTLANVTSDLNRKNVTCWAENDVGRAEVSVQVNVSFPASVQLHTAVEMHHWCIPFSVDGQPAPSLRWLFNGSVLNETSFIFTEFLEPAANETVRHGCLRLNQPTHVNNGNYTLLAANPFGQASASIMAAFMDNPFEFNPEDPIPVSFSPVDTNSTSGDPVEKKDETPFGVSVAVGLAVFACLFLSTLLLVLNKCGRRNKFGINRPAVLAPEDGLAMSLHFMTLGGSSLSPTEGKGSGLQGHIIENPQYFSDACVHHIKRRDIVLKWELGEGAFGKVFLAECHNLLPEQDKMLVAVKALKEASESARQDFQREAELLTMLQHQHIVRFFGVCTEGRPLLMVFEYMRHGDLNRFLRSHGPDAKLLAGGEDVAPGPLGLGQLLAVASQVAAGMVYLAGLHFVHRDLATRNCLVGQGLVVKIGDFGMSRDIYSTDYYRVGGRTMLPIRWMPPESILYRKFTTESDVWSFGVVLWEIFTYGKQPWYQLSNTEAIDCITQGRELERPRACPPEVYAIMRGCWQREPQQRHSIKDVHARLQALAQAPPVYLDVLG

In the case of `CO[C@@H]1[C@H](N(C)C(=O)CCC(=O)NCCC(=O)NCCC(=O)NCCC(N)=O)C[C@H]2O[C@]1(C)n1c3ccccc3c3c4c(c5c6ccccc6n2c5c31)C(=O)NC4`, the Activity in assay [1] turned out to be 52%; in assay [2], 94%; in assay [3], 46%; in [5], 13%; in assay [6], 95%; in [7], 100%. For the same compound, the figures for the Activity in assay [8], in assay [9] and in assay [10] were 85%, 3.6% and 95%, respectively. In addition, the Selectivity ratio in assay [4] was 7.

On to `CO[C@@H]1[C@H](N(C)C(=O)CCC(=O)NCCC(=O)NCCC(=O)NCCC(=O)NCCC(=O)NCCC(=O)NCCC(=O)NCCC(=O)N[C@H]2CNC(=O)C[C@@H](C(N)=O)NC(=O)CNC(=O)[C@H](Cc3ccccc3)NC(=O)[C@H](C(C)C)NC(=O)[C@H](CCCNC(=N)N)NC(=O)[C@H](Cc3ccccc3)NC(=O)[C@H](C(C)C)NC2=O)C[C@H]2O[C@]1(C)n1c3ccccc3c3c4c(c5c6ccccc6n2c5c31)C(=O)NC4` ({Staurosporine-Suc-βAla-βAla-βAla-βAla-βAla-βAla-βAla}-[Dap]VFRVFGD-NH2; lactam 1-8), for which the results for the Activity in [11] and in [12] were 100% and 97%, respectively.
